# Screens (PubChem BioAssay)
# TRPC4 PAM = TRPC4 (mouse) allosteric potentiation. HEK293 TRPC4beta/mu-opioid, DAMGO EC20, Fluo-4 Ca2+ flux; hits give high values. B-score at 10 µM. AID 2227. 310,000 compounds, 0.42% hits. Q9QUQ5;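 active = B-score of calcium response area above 5 SD of library B-scores, with initial fluorescence ratio within 5 SD of library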
# TRPC4 agonist = opens the mouse TRPC4 cation channel. 310,000 compounds, 0.49% hits. B-score at 10 µM. HEK293 TRPC4beta/mu-opioid, Fluo4 calcium fluorescence; hits give high values. Q9QUQ5. AID 2237;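 active = B-score above 5 SD of library B-scores, and initial fluorescence ratio not above library mean plus 5 SD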;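 also: positive B-score marks a calcium rise read as TRPC4 activation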
#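 Assay system – TRPC4beta and mu-opioid receptor HEK293 stable cells · Measured by – Fluo4 fluorescence, kinetic · Schedule – dye loading 45 min room temperature, 110 s kinetic read · Read-out – B-scored integrated calcium fluorescence ratio · Controls – buffer and maximal DAMGO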
# TRPC4 block = TRPC4 (mouse) channel inhibition. Q9QUQ5. HEK293 TRPC4beta/mu-opioid, DAMGO-evoked Fluo4 calcium flux; hits give low values. B-score at 10 µM. 300,000 compounds, 0.39% hits;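 active = B-score over 3 SD under the library average, no early fluorescence shift, positive overall ratio signal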
#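 Assay system: HEK293 cells with stable TRPC4beta plus mu-opioid receptor expression. Dosing: single dose. Measured by: Fluo4 Ca2+ flux fluorescence. Also added: DAMGO in two steps, submaximal then maximal. Read-out: B score from integrated Fluo4 fluorescence ratio.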
# TRPC6 inhibitor = blocks the mouse TRPC6 cation channel; Q61143; HEK293-TRPC6, membrane potential dye, ACh-evoked depolarization; hits give low values; B-score at 10 µM; 310,000 compounds, 1.1% hits;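 active = B-score under library mean minus 3 SD, initial fluorescence not abnormally high, positive integrated signal ratio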;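 also: B-score derived from integrated fluorescence ratio over the kinetic read; more negative B-score means stronger inhibition of depolarization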
# Target sequence (Q61143 whole entry, looked up): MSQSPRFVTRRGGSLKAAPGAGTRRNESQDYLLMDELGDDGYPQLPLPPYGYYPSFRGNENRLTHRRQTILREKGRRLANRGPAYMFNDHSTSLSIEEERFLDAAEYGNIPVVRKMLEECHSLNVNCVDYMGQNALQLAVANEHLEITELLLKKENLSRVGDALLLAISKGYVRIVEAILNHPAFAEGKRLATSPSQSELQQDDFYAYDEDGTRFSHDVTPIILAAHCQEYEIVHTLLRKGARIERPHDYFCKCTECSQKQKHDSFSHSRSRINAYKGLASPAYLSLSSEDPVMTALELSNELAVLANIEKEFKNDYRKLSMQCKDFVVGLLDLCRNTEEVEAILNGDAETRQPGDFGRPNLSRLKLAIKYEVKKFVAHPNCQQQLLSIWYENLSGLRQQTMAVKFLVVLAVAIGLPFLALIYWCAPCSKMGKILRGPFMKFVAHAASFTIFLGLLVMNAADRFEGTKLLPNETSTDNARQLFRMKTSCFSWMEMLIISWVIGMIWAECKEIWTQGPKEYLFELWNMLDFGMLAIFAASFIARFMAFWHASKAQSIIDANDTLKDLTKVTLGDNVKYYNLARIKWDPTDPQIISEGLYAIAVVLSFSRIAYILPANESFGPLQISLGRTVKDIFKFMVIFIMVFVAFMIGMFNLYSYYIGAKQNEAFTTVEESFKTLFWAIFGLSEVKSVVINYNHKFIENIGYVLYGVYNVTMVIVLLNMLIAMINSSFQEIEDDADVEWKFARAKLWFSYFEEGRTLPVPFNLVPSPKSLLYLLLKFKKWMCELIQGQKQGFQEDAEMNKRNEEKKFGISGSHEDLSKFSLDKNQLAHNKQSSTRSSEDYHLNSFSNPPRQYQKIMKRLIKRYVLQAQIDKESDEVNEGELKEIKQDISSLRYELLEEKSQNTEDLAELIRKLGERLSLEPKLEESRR
# TRPC6 activator = mouse TRPC6 channel activation | Q61143 | HEK293-TRPC6 membrane potential dye fluorescence; hits give high values | B-score at 10 µM | 310,000 compounds, 0.13% hits;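 active = B-score of the integrated fluorescence ratio above library mean plus 3 SD, and starting fluorescence ratio within library mean plus 5 SD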;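 also: higher score means more depolarization so channel activation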
# Hits are given with their value; . = inactive; / = no result given. Shown are actives, neighbours in structure and some others; about 2.3% of the full set was active somewhere.
SMILES,TRPC4 PAM,TRPC4 agonist,TRPC4 block,TRPC6 inhibitor,TRPC6 activator
O=C(NCCn1cccn1)c1ccc(OC2CCN(CCc3ccccc3)CC2)cc1,.,66,.,.,.
O=C(N/N=C/c1cccc([N+](=O)[O-])c1)C(=O)N1CCCCCC1,.,.,.,.,.
CN(CC(=O)Nc1ccc(F)cc1)C(=O)COC(=O)C1CCN(c2ccc(C(F)(F)F)cn2)CC1,.,.,-5,.,.
COc1ccc(C(=O)COC(=O)CCNS(=O)(=O)c2ccccc2)cc1Br,.,.,.,.,.
N#Cc1cccnc1N1CCN(C(=O)c2cccs2)CC1,.,.,.,.,.
CCN1CC(CN(C)Cc2cn(-c3cccc(C)c3)nc2-c2cccc(F)c2)CC1=O (stereo not given),.,73,.,.,.
CCCC(=O)NC(Nc1cccc(C(F)(F)F)c1)C(Cl)(Cl)Cl (stereo not given),.,.,.,.,.
O=C(Cc1ccccc1)Nc1ccccc1Sc1ccccc1,.,.,-6,.,.
O=C1CCCc2nc(N3CCN(C(c4ccccc4)c4ccccc4)CC3)ncc21,.,43,.,.,.
COc1cccc(CNc2cnc3ccccc3c2)c1O,.,.,.,.,.
CCn1c(N)[n+](CC(=O)Nc2ccc(SC(F)F)cc2)c2ccccc21,.,156,.,.,.
CCN(CC)CCCNC(=O)c1ccc2c(SCC(=O)O)c3c(nc2c1)CCC3,.,.,.,.,.
COc1ccccc1CNC(=O)COC(=O)C1CCN(c2ccc(C(F)(F)F)cn2)CC1,.,.,.,.,.
OC1(c2ccc(Br)cc2)CN(c2ccccc2)C2=[N+]1CCS2 (stereo not given),.,93,.,.,.
Cc1cccc(OCC(=O)Nc2nccs2)c1C,.,.,.,.,.
Cc1cccc(OCCC(=O)NCC(c2ccccc2)N(C)C)c1 (stereo not given),.,103,.,.,.
CN1C(=O)CSC1=Nc1ccc(Br)cc1,.,.,.,.,.
Cc1ncc(CN2CCC(CO)(CCc3ccccc3)CC2)s1,.,73,.,.,.
Cc1cc2[nH]c3ccccc3c2c(C)n1,.,.,-7,.,.
O=C(Nc1ccccc1)NC1CCN(Cc2c(F)cccc2Cl)CC1,.,.,.,.,.
Cn1c(/N=C/c2cccs2)nc2ccccc21,.,.,.,.,.
COC(=O)CSc1nnc(-c2sc3cc(OC)ccc3c2Cl)n1C,.,.,-6,.,.
COc1ccc(C(O)(C(C)C)C(CN2CCOCC2)c2ccc(Cl)cc2)cc1 (stereo not given),12,.,.,.,.
CCOC(=O)c1cnc2c(C)c(Cl)ccc2c1NCCCN1CCOCC1,.,.,.,.,.
CCN(CC)c1ccc2c(Cl)c(Br)c(=O)oc2c1,.,.,-6,.,.
SMILES,TRPC4 PAM,TRPC4 agonist,TRPC4 block,TRPC6 inhibitor,TRPC6 activator
O=C(NC1CC1)C1=C[C@H](C2CCCCC2)C[C@H](OCc2ccc(CO)cc2)O1,.,249,-6,.,.
S=C(Sc1ccc(Cl)cc1)Sc1ccc(Cl)cc1,.,.,.,.,.
O=C(CN1CC[n+]2c(-c3ccccc3)csc21)c1ccc(Br)cc1,.,.,.,.,.
CCn1cc(CN2CCN(Cc3ccccc3)C(CCO)C2)c2ccccc21 (stereo not given),.,58,.,.,.
CCn1c(SCC(=O)NCC(=O)Nc2ccc(F)cc2)nnc1-c1ccncc1,.,.,.,.,.
O=C(COc1cc2oc(=O)c3c(c2cc1Cl)CCC3)NCc1ccccn1,.,.,.,.,.
CC1CC(C)CN(CCCNC(=O)C2CCN(S(=O)(=O)N3CCCCC3)CC2)C1 (stereo not given),.,59,.,.,.
O=C(CCC1CCCC1)c1c(O)c2ccccc2oc1=O,.,193,.,.,.
CC(=O)Nc1ccc(SCCCC(=O)c2ccccc2)cc1,.,.,.,.,.
Cc1ccc(Sc2c([N+](=O)[O-])ncn2C)cc1,.,.,.,.,.
CCCCCC(=O)NNC(=S)NC(=O)c1cccc([N+](=O)[O-])c1,.,60,.,.,.
OC(C#CCN1CCOCC1)c1cccs1 (stereo not given),.,77,.,.,.
Cc1nn(C(=O)CNS(=O)(=O)c2ccccc2)c(C)c1Sc1ccc(Cl)cc1,.,.,-7,.,.
CCOC(=O)Cn1c(=O)oc2cc(S(=O)(=O)N3CCC(N4CCCCC4)CC3)ccc21,11,.,.,.,.
CCOc1ccc(S(=O)(=O)Nc2ccc(C(=O)N3CCCC3)cc2)cc1,.,.,.,.,.
Cc1ccc(NC(=O)C(=O)NCCOc2ccc(Cl)cc2)c(C)c1,.,.,.,.,.
Cc1onc(-c2ccccc2)c1C(=O)NNC(=S)NC(=O)c1ccc(Br)cc1,.,250,.,.,.
Cc1nc2c3cc(Cl)ccc3n(CCN3CCCCC3)c2s1,.,.,-6,.,.
O=C(CCSc1nc(-c2ccco2)cc(C(F)(F)F)n1)N1CCN(c2ccccn2)CC1,.,.,.,-6.3,.
Cc1cccc(C(=O)NC(=S)NNC(=O)COc2c(C)cccc2C)c1,.,102,.,.,.
Cc1ccc(/C=C2\SC(N3CCCCC3)=NC2=O)cc1,12,.,.,.,.
COc1cccc(C(c2nnnn2C(C)(C)C)N2CCN(C3CCCCC3)CC2)c1OC (stereo not given),.,.,-6,.,.
COC(=O)C(C)N1CCC(=O)c2ccccc2S1(=O)=O (stereo not given),.,.,.,.,.
CCCCC(=O)NC(c1ccccc1)c1ccc2cccnc2c1O (stereo not given),.,.,.,.,.
CC(C)(C)C(=O)NC(=S)NNC(=O)C(c1ccccc1)c1ccccc1,.,304,.,.,.
SMILES,TRPC4 PAM,TRPC4 agonist,TRPC4 block,TRPC6 inhibitor,TRPC6 activator
Cc1csc(NC(=O)c2sc3nc(-c4cccs4)ccc3c2N)n1,10,47,.,.,.
O=C(NCCc1cccc(Cl)c1)c1ccc(OC2CCN(Cc3ccccn3)CC2)cc1,.,150,.,.,.
Cc1ccc(C)c(N(C(=O)c2csnn2)C(C(=O)NC2CCCC2)c2cccnc2)c1 (stereo not given),.,.,.,.,.
COc1ccc(-c2cc(C(=O)Nc3cc(C)on3)c3ccccc3n2)c(OC)c1,.,.,.,.,.
Cc1cccc(CCN2CCC(C(=O)c3ccc(NS(C)(=O)=O)cc3)CC2)n1,.,.,.,.,.
O=C1OCCN1CCNCc1cn(-c2ccc(F)cc2)nc1-c1ccccc1Cl,.,.,.,.,.
